Measurements collected from several papers.
Protocols differ between the studies behind these lines.
Organism: Leishmania infantum
Read-out: parasite growth

SMILES	technique	cells	time	notes	endpoint	value
CCCCCCCCCCCCCCCCOP(=O)([O-])OCC[N+](C)(C)C	imaging	–	–	intracellular, amastigote	IC50	5.28 µM
CCCCCCCCCCCCCCCCOP(=O)([O-])OCC[N+](C)(C)C	imaging	mouse Macrophage	5 days	intracellular, amastigote	EC50	8.3 µM
Cc1ccc(-c2c(-c3ccccn3)nc3n2CCC3)cc1	–	–	5 days	intracellular, amastigote	EC50	0.501 µM
O=C(N[C@@H](Cc1ccccc1)C(=O)c1nccs1)[C@H](Cc1ccccc1)NC(=O)N1CCOCC1	–	–	–	intracellular, amastigote	IC50	> 64 µM
Fc1ccc(Nc2c(-c3cccnn3)nc3ccccn23)cc1	–	–	–	intracellular, amastigote	IC50	34.6 µM
O=C(N[C@@H](CCc1ccccc1)C(=O)c1cc(-c2ccccc2)on1)[C@H](Cc1ccccc1)NC(=O)N1CCOCC1 (single isomer, unassigned)	–	–	–	intracellular, amastigote	IC50	> 64 µM
CCCCCCCCCCCCCCCCC#CC(=O)O	–	–	52 h	promastigote	IC50	50.6 µM
O=C(N[C@@H](Cc1ccccc1)C(=O)c1nc2ccccc2s1)[C@H](Cc1ccccc1)NC(=O)N1CCOCC1	–	–	–	intracellular, amastigote	IC50	12.7 µM
c1ccc(-c2nc3n(c2-c2ccc4cccnc4c2)CCC3)nc1	–	–	5 days	intracellular, amastigote	EC50	3.98 µM
